For assay [1], the target named is T1, Quinolone resistance protein NorA (Staphylococcus aureus) (UniProt P0A0J7).
T1 sequence (whole entry): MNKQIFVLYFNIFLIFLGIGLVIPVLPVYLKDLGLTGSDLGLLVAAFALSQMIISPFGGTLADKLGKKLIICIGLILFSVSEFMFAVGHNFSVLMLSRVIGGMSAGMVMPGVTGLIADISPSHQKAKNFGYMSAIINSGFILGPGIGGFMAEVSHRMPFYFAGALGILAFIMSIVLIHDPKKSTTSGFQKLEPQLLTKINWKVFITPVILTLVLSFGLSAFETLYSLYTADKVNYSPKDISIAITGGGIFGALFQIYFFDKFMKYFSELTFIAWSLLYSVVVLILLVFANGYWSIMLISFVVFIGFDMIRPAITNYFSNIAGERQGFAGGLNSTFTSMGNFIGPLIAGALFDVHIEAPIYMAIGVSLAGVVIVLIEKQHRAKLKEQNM
The assay can be described thus: Inhibition of NorA in Staphylococcus aureus 1199B assessed as reduction in ethidium bromide efflux at 50 uM by fluorimetry after 5 mins. An outline of the steps:
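S. aureus SA-1199B (NorA overexpressing via promoter up-mutation; GrlA A116E), EtBr-loaded cells. EtBr loss measured fluorometrically over a 5 min time course, in duplicate, as mean total efflux. Percent reduction calculated versus efflux without compound. Test compound at 50 μM; increasing concentrations were also run for dose-response profiles.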

In assay [2] the test system is Staphylococcus aureus. The assay can be described thus: Antibacterial activity against Staphylococcus aureus 1199B by microdilution technique. The format is functional. An outline of the steps:
(§1)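 MICs run in duplicate by broth microdilution following CLSI guidelines. Ciprofloxacin MICs were also determined with scalar dilutions of freshly prepared test compound solutions in checkerboard combination format. Strain panel: SA-K1902 (norA-), SA-K2378 (norA++), SA-1199 (norA wild-type), SA-1199B (norA++, GrlA A116E) and ATCC 25923 wild-type control.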

The test system of assay [3] is Staphylococcus aureus. The assay can be described thus: Antibacterial activity against wild type Staphylococcus aureus ATCC 25923 by microdilution technique. The format is functional. A digest of the protocol:
(§2)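 Intrinsic MIC of each test compound, run alone, by broth microdilution per CLSI guidelines, in duplicate.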

Assay [4] has as its system Staphylococcus aureus. The assay can be described thus: Antibacterial activity against NorA deficient Staphylococcus aureus K1902 by microdilution technique. The assay is classed as functional. An outline of the steps: as §2
Assay [5] relates to Staphylococcus aureus. The assay can be described thus: Antibacterial activity against Staphylococcus aureus K2378 overexpressing NorA by microdilution technique. The assay is classed as functional. An outline of the steps: as §2
In general terms: In broth dilution the organism is exposed to a series of concentrations in liquid medium.

The test system of assay [6] is Staphylococcus aureus. The assay can be described thus: Antibacterial activity against Staphylococcus aureus 1199B overexpressing wild type NorA and GrlA A116E mutant by microdilution technique. The assay is classed as functional. An outline of the steps: as §2
Assay [7] relates to Staphylococcus aureus. The assay can be described thus: Potentiation of ciprofloxacin MIC against NorA deficient Staphylococcus aureus K1902 by microdilution technique. The assay is classed as functional. An outline of the steps: as §1
For assay [8], the target named is T1, Quinolone resistance protein NorA (Staphylococcus aureus). The assay can be described thus: Inhibition of NorA in Staphylococcus aureus 1199 assessed as reduction in ciprofloxacin MIC by microdilution technique. A digest of the protocol: (§3)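 Checkerboard combination: fresh scalar dilutions of test compound crossed with ciprofloxacin dilutions. Ciprofloxacin MIC determined by broth microdilution per CLSI guidelines, in duplicate. The result is the fold reduction in ciprofloxacin MIC relative to ciprofloxacin alone, read at the stated test-compound concentration. Reserpine served as reference inhibitor.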

Assay [9] relates to Staphylococcus aureus. The assay can be described thus: Potentiation of ciprofloxacin MIC against wild type Staphylococcus aureus ATCC 25923 by microdilution technique. The assay is classed as functional. An outline of the steps:
as §1

The target in assay [10] is T1, Quinolone resistance protein NorA (Staphylococcus aureus). The assay can be described thus: Inhibition of NorA in Staphylococcus aureus K2378 assessed as reduction in ciprofloxacin MIC at 3.13 ug/ml by microdilution technique. An outline of the steps: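 CLSI broth microdilution checkerboard combining ciprofloxacin with scalar dilutions of freshly prepared test compound, in duplicate, against S. aureus SA-K2378 (NorA-overexpressing; SA-K1902 norA-negative as paired strain). Value is the ciprofloxacin MIC reduction with test compound present at the stated fixed concentration.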

For assay [11] the target is unchanged. The assay can be described thus: Inhibition of NorA in Staphylococcus aureus 1199B expressing GrlA A116E mutant assessed as reduction in ciprofloxacin MIC at 25 ug/ml by microdilution technique. An outline of the steps:
(§4)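 Ciprofloxacin MICs were measured in duplicate by broth microdilution following CLSI guidelines, alone and in checkerboard combination with scalar dilutions of freshly prepared test compound. Potentiation was scored as the reduction in ciprofloxacin MIC. Strains: SA-1199B (NorA overexpressed via promoter up-mutation, plus GrlA A116E) and ATCC 25923 (wild-type control).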

Assay [12] shares this target. The assay can be described thus: Inhibition of NorA in Staphylococcus aureus K2378 assessed as reduction in ciprofloxacin MIC at 12.5 ug/ml by microdilution technique. An outline of the steps: as §3
For assay [13] the target is unchanged. The assay can be described thus: Inhibition of NorA in Staphylococcus aureus 1199B expressing GrlA A116E mutant assessed as reduction in ciprofloxacin MIC at 12.5 ug/ml by microdilution technique. A digest of the protocol:
as §3

For assay [14], the system named is Staphylococcus aureus. The assay can be described thus: Antibacterial activity against Staphylococcus aureus 1199 expressing wild type NorA by microdilution technique.
The target in assay [15] is T1, Quinolone resistance protein NorA (Staphylococcus aureus). The assay can be described thus: Inhibition of NorA in Staphylococcus aureus K2378 assessed as reduction in ciprofloxacin MIC at 1.56 ug/ml by microdilution technique. An outline of the steps:
as §3

For assay [16] the target is unchanged. The assay can be described thus: Inhibition of NorA in Staphylococcus aureus 1199B expressing GrlA A116E mutant assessed as reduction in ciprofloxacin MIC at 1.56 ug/ml by microdilution technique. A digest of the protocol:
as §3

The test system of assay [17] is Staphylococcus aureus. The assay can be described thus: Potentiation of ciprofloxacin MIC against wild type Staphylococcus aureus ATCC 25923 at 3.13 ug/ml by microdilution technique. The format is functional. A digest of the protocol: as §4
Assay [18] concerns the target T1, Quinolone resistance protein NorA (Staphylococcus aureus). The assay can be described thus: Inhibition of NorA in Staphylococcus aureus 1199 assessed as reduction in ciprofloxacin MIC at 0.78 ug/ml by microdilution technique. A digest of the protocol: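 Checkerboard combination of ciprofloxacin with freshly prepared test compound in S. aureus SA-1199 (norA wild-type). Ciprofloxacin MIC determined in duplicate by CLSI microdilution in the presence of fixed compound concentrations.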

In brackets after ≈: the same amount, converted by molar mass.

The values below come from ChEMBL document CHEMBL1649083, “Discovery of novel inhibitors of the NorA multidrug transporter of Staphylococcus aureus” (2011).

As a reminder, the inhibition is how much of the control response was suppressed. For orientation: MIC means the lowest concentration that inhibits growth of the organism. A low value points to inhibition by little substance.

For the molecule `C[C@@H](NCc1cccc(OCc2ccccc2)c1)[C@@H](O)c1ccccc1`, the inhibition in assay [1] was 86.6%. Also, the MIC is above 288 µM in the assay on Staphylococcus aureus [2]; 100 µg/mL (≈ 288 µM) with Staphylococcus aureus [3]; 100 µg/mL (≈ 288 µM) in the assay on Staphylococcus aureus [4]; 50 µg/mL (≈ 144 µM) in the assay with Staphylococcus aureus [5]; above 100 µg/mL against Staphylococcus aureus [6]; 100 µg/mL (≈ 288 µM) in the assay with Staphylococcus aureus [14]. The “fold change (FC)” value in the assay with Staphylococcus aureus [7] worked out at 2; in assay [8], 2; in the assay on Staphylococcus aureus [9], 2; in [10] it was 4; in assay [11] it was 16; in [12] it was 16. In addition, in [13], the fold change (FC) was 4.

`OC(CNCc1cccc(OCc2ccccc2)c1)c1ccccc1` (stereo unspecified): the inhibition in [1] was found to be 88.4%. Besides, the fold change (FC) in [8] is 4.

In the case of `CC[C@H]1CCc2nc(SCc3ccc(C(=O)O)cc3)c(C#N)c(C(F)(F)F)c2C1`, the inhibition in [1] was 71.7%. Besides, the minimum inhibitory concentration (MIC) was found to be 15 µM (≈ 6.31 µg/mL) against Staphylococcus aureus [2]; 6.25 µg/mL (≈ 14.9 µM) against Staphylococcus aureus [3]; 6.25 µg/mL (≈ 14.9 µM) against Staphylococcus aureus [4]; 6.25 µg/mL (≈ 14.9 µM) against Staphylococcus aureus [5]; 6.25 µg/mL (≈ 14.9 µM) with Staphylococcus aureus [6]; 12.5 µg/mL (≈ 29.7 µM) in the assay on Staphylococcus aureus [14]. The “fold change (FC)” value in the assay on Staphylococcus aureus [7] was 2; in assay [8], 2; in the assay on Staphylococcus aureus [9], 2; in [15] it was 16; in assay [16], 2.

For `Cn1cccc1-c1nc2cc(NC(=O)c3ccccc3)ccc2[nH]1`, the inhibition in [1] worked out at 94.3%. For the same molecule, the fold change (FC) in assay [8] was 4.

Regarding `CC[C@H](C)N1C(=O)S/C(=C/c2ccc(-c3cc(C(=O)O)ccc3Cl)o2)C1=O`, the inhibition in assay [1] came out at 81%. Further, the MIC in the assay with Staphylococcus aureus [2] stood at 123 µM (≈ 49.9 µg/mL); in the assay on Staphylococcus aureus [3], 50 µg/mL (≈ 123 µM); against Staphylococcus aureus [4], 50 µg/mL (≈ 123 µM); against Staphylococcus aureus [5], 50 µg/mL (≈ 123 µM); with Staphylococcus aureus [6], 50 µg/mL (≈ 123 µM); against Staphylococcus aureus [14], 25 µg/mL (≈ 61.6 µM). In addition, the “fold change (FC)” value with Staphylococcus aureus [7] stood at 2; in assay [8] it was 2; in the assay on Staphylococcus aureus [9] it was 2; in assay [10] it was 32; in assay [12] it was 32; in assay [13] it was 8.

On to `Cc1ccc(S(=O)(=O)Nc2ccc3[nH]c(-c4cccn4C)nc3c2)cc1`, for which, in assay [1], the inhibition was 88.2%. The minimal inhibitory concentration (MIC) in the assay on Staphylococcus aureus [2] was above 273 µM; against Staphylococcus aureus [3], above 100 µg/mL; against Staphylococcus aureus [4] it was above 100 µg/mL; in the assay on Staphylococcus aureus [5] it was above 100 µg/mL; against Staphylococcus aureus [6], above 100 µg/mL; with Staphylococcus aureus [14] it was above 100 µg/mL. For the same molecule, the “fold change (FC)” value (with Staphylococcus aureus [17]; in assay [18]) was 8 each time.

As for `CCOC(=O)c1cn(C2CC2)c2c(C)c(N3CCC4=C(C3)/C(=N/O)C(C)CS4)c(N)cc2c1=O` (stereo unspecified), in assay [1], the inhibition was 90%.

For `CCCCOc1ccc([C@H]2C(C#N)=C(N)Oc3cc(N(CC)CC)ccc32)cc1`, the inhibition in assay [1] amounted to 20.5%.

For the molecule `N#Cc1c(C(F)(F)F)cc(Cc2ccccc2)nc1SCc1ccc(C(=O)O)cc1`, in assay [1], the inhibition was determined as 41.8%.

For the molecule `CCCOc1ccc(-c2cc(OCCN3CCCCC3)c3ccccc3n2)cc1`, in assay [1], the inhibition was 88.5%.

With `CCOC(=O)c1cn(C2CC2)c2cc(N3CCC4=C(C3)/C(=N/OC)C(C)CS4)c(N)cc2c1=O` (stereo unspecified), the inhibition in assay [1] turned out to be 19.7%.

As to `CCOC(=O)C1SC(NC(=S)NC(=O)c2ccccc2)=NC1C` (stereo unspecified), the inhibition in assay [1] was 23.2%.

Consider `C=CCOc1c(I)cc(/C=C2\C(=O)N(c3ccc(C(=O)O)cc3)N=C2c2ccccc2)cc1OC`, for which, in [1], the inhibition turned out to be 3.8%.

With `CCCOc1ccc(-c2cc(=O)c3ccccc3s2)cc1`, the inhibition in [1] was 6.3%.

Turning to `Cc1ccc(N(CC(=O)Nc2ccc(C(N)=O)cc2)S(=O)(=O)c2ccccc2)cc1C`, the inhibition in assay [1] was 0.6%.
